Results as given in ChEMBL document CHEMBL5303300, “EUbOPEN Chemogenomics Library - Multiplex” (2023).
Several values for one entry are separate records, joined by “and”; a condition that tells them apart may be missing. Identical values can stand only once.

Test system: HEK-293T
Assay: Multiplex assay against HEK293T
Type: toxicity, cell-based
Settings: human, number of replicates 2
In short: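 Tubulin, mitochondrial-mass and membrane-permeability phenotypes are per cents of healthy-nucleus cells. Cells were gated by CellPathfinder machine learning into Hoechst high-intensity objects or normal cells, normal cells into healthy, pyknosed or fragmented nuclei, and pyknosed cells into mitotic or apoptotic. Before that, live cells stained at seeding with Hoechst33342, BioTracker Green Microtubule Cytoskeleton Dye, MitoTracker Red and Annexin V Alexa Fluor 680 were imaged on a CQ1 microscope at 37°C and 5% CO2 after compound addition.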

[1] = 12 h, 1 µM, compound concentration 1 uM
[2] = 12 h, 10 µM, compound concentration 10 uM
[3] = 24 h, 1 µM, compound concentration 1 uM
[4] = 24 h, 10 µM, compound concentration 10 uM
[5] = 48 h, 1 µM, compound concentration 1 uM
[6] = 48 h, 10 µM, compound concentration 10 uM

In the case of `CCc1cnn2c(NCc3ccc[n+]([O-])c3)cc(N3CCCCC3CCO)nc12` (stereo unspecified), the “Population Apoptotic (%)” value [1] is reported as 70% and 62%, the “Population Fragmented Nuclei (%)” value [1] is reported as 3% and 2% and the “Population Healthy Nuclei (%)” value [1] is reported as 83% and 90%. The “Population Hoechst High Intensity Objects (%)” value [1] was 9% and 7%, the “Population Membrane Permeable-Phenotype (%)” value [1] was 0% and 1% and the “Population Mitochondria Different-Phenotype (%)” value [1] was 47% and 51%. For the same compound, the “Population Mitotic Cells (%)” value [1] was 29% and 37%, the “Population Normal (%)” value [1] was 90% and 92% and the “Population Pyknosed Nuclei (%)” value [1] was 12% and 7%. The “Population Tubulin-Different-Phenotype (%)” value [1] was 70% and 75%, the “Total Cell Count” value [1] was 349 and 339 and the “Population Apoptotic (%)” value [2] was 52% and 86%. For the same compound, the “Population Fragmented Nuclei (%)” value [2] was 3%, the “Population Healthy Nuclei (%)” value [2] was 89% and 90% and the “Population Hoechst High Intensity Objects (%)” value [2] was 13%. For the same compound, the “Population Membrane Permeable-Phenotype (%)” value [2] was 2% and 1%, the “Population Mitochondria Different-Phenotype (%)” value [2] was 59% and 57% and the “Population Normal (%)” value [2] was 86%. The “Population Pyknosed Nuclei (%)” value [2] was 7% and 6%, the “Population Tubulin-Different-Phenotype (%)” value [2] was 86% and the “Total Cell Count” value [2] was 345 and 378. The “Population Apoptotic (%)” value [3] was 74% and 68%, the “Population Fragmented Nuclei (%)” value [3] was 3% and 2% and the “Population Healthy Nuclei (%)” value [3] was 86%. For the same compound, the “Population Hoechst High Intensity Objects (%)” value [3] was 10% and 11%, the “Population Membrane Permeable-Phenotype (%)” value [3] was 1% and 0% and the “Population Mitochondria Different-Phenotype (%)” value [3] was 60% and 52%. For the same compound, the “Population Mitotic Cells (%)” value [3] was 25% and 31%, the “Population Normal (%)” value [3] was 89% and 88% and the “Population Pyknosed Nuclei (%)” value [3] was 10% and 11%. The “Population Tubulin-Different-Phenotype (%)” value [3] was 70% and 67%, the “Total Cell Count” value [3] was 295 and 327 and the “Population Apoptotic (%)” value [4] was 47% and 79%. The “Population Fragmented Nuclei (%)” value [4] was 4% and 3%, the “Population Healthy Nuclei (%)” value [4] was 88% and the “Population Hoechst High Intensity Objects (%)” value [4] was 18% and 17%. The “Population Membrane Permeable-Phenotype (%)” value [4] was 0%, the “Population Mitochondria Different-Phenotype (%)” value [4] was 70% and 67% and the “Population Mitotic Cells (%)” value [4] was 52% and 20%. For the same compound, the “Population Normal (%)” value [4] was 81% and 82%, the “Population Pyknosed Nuclei (%)” value [4] was 6% and 8% and the “Population Tubulin-Different-Phenotype (%)” value [4] was 83% and 85%. For the same compound, the “Total Cell Count” value [4] was 300 and 355, the “Population Apoptotic (%)” value [5] was 68% and 80% and the “Population Fragmented Nuclei (%)” value [5] was 4% and 3%. The “Population Healthy Nuclei (%)” value [5] was 85% and 80%, the “Population Hoechst High Intensity Objects (%)” value [5] was 11% and 13% and the “Population Membrane Permeable-Phenotype (%)” value [5] was 0%. The “Population Mitochondria Different-Phenotype (%)” value [5] was 71% and 75%, the “Population Mitotic Cells (%)” value [5] was 32% and 19% and the “Population Normal (%)” value [5] was 88% and 86%. The “Population Pyknosed Nuclei (%)” value [5] was 10% and 16%, the “Population Tubulin-Different-Phenotype (%)” value [5] was 74% and 67% and the “Total Cell Count” value [5] was 268 and 257. For the same compound, the “Population Apoptotic (%)” value [6] was 43% and 68%, the “Population Fragmented Nuclei (%)” value [6] was 1% and 5% and the “Population Healthy Nuclei (%)” value [6] was 91% and 87%. The “Population Hoechst High Intensity Objects (%)” value [6] was 19% and 20%, the “Population Membrane Permeable-Phenotype (%)” value [6] was 1% and 0% and the “Population Mitochondria Different-Phenotype (%)” value [6] was 74% and 73%. The “Population Mitotic Cells (%)” value [6] was 56% and 31%, the “Population Normal (%)” value [6] was 80% and 79% and the “Population Pyknosed Nuclei (%)” value [6] was 6% and 7%. The “Population Tubulin-Different-Phenotype (%)” value [6] was 83% and the “Total Cell Count” value [6] was 292 and 309.
For `CCn1c(-c2nonc2N)nc2cncc(C(=O)N3CC[C@H](N)C3)c21.Cl`, the “Population Apoptotic (%)” value [1] was 31% and 33%, the “Population Fragmented Nuclei (%)” value [1] was 2% and the “Population Healthy Nuclei (%)” value [1] was 81% and 83%. For the same compound, the “Population Hoechst High Intensity Objects (%)” value [1] was 7% and 5%, the “Population Membrane Permeable-Phenotype (%)” value [1] was 4% and 1% and the “Population Mitochondria Different-Phenotype (%)” value [1] was 10% and 8%. For the same compound, the “Population Mitotic Cells (%)” value [1] was 68% and 66%, the “Population Normal (%)” value [1] was 92% and 94% and the “Population Pyknosed Nuclei (%)” value [1] was 16% and 14%. For the same compound, the “Population Tubulin-Different-Phenotype (%)” value [1] was 33% and 38%, the “Total Cell Count” value [1] was 694 and 685 and the “Population Apoptotic (%)” value [2] was 21% and 43%. For the same compound, the “Population Fragmented Nuclei (%)” value [2] was 2%, the “Population Healthy Nuclei (%)” value [2] was 84% and 78% and the “Population Hoechst High Intensity Objects (%)” value [2] was 5% and 4%. The “Population Membrane Permeable-Phenotype (%)” value [2] was 1% and 0%, the “Population Mitochondria Different-Phenotype (%)” value [2] was 12% and 15% and the “Population Mitotic Cells (%)” value [2] was 78% and 56%. For the same compound, the “Population Normal (%)” value [2] was 94% and 95%, the “Population Pyknosed Nuclei (%)” value [2] was 13% and 19% and the “Population Tubulin-Different-Phenotype (%)” value [2] was 38% and 31%. The “Total Cell Count” value [2] was 716 and 454, the “Population Apoptotic (%)” value [3] was 46% and 37% and the “Population Fragmented Nuclei (%)” value [3] was 3%. The “Population Healthy Nuclei (%)” value [3] was 84% and 86%, the “Population Hoechst High Intensity Objects (%)” value [3] was 6% and 5% and the “Population Membrane Permeable-Phenotype (%)” value [3] was 2%. The “Population Mitochondria Different-Phenotype (%)” value [3] was 2% and 3%, the “Population Mitotic Cells (%)” value [3] was 53% and 62% and the “Population Normal (%)” value [3] was 93% and 94%. For the same compound, the “Population Pyknosed Nuclei (%)” value [3] was 11% and 9%, the “Population Tubulin-Different-Phenotype (%)” value [3] was 12% and 20% and the “Total Cell Count” value [3] was 994 and 875. The “Population Apoptotic (%)” value [4] was 30% and 53%, the “Population Fragmented Nuclei (%)” value [4] was 2% and 1% and the “Population Healthy Nuclei (%)” value [4] was 86% and 79%. For the same compound, the “Population Hoechst High Intensity Objects (%)” value [4] was 8% and 7%, the “Population Membrane Permeable-Phenotype (%)” value [4] was 1% and the “Population Mitochondria Different-Phenotype (%)” value [4] was 12% and 16%. The “Population Mitotic Cells (%)” value [4] was 69% and 46%, the “Population Normal (%)” value [4] was 91% and 92% and the “Population Pyknosed Nuclei (%)” value [4] was 10% and 18%. The “Population Tubulin-Different-Phenotype (%)” value [4] was 36% and 34%, the “Total Cell Count” value [4] was 751 and 447 and the “Population Apoptotic (%)” value [5] was 9% and 19%. For the same compound, the “Population Fragmented Nuclei (%)” value [5] was 9% and 8%, the “Population Healthy Nuclei (%)” value [5] was 86% and 87% and the “Population Hoechst High Intensity Objects (%)” value [5] was 10% and 9%. For the same compound, the “Population Membrane Permeable-Phenotype (%)” value [5] was 3%, the “Population Mitochondria Different-Phenotype (%)” value [5] was 0% and the “Population Mitotic Cells (%)” value [5] was 90% and 80%. The “Population Normal (%)” value [5] was 89% and 90%, the “Population Pyknosed Nuclei (%)” value [5] was 3% and 4% and the “Population Tubulin-Different-Phenotype (%)” value [5] was 11% and 10%. For the same compound, the “Total Cell Count” value [5] was 1942 and 1388, the “Population Apoptotic (%)” value [6] was 51% and 57% and the “Population Fragmented Nuclei (%)” value [6] was 7% and 3%. The “Population Healthy Nuclei (%)” value [6] was 87% and 84%, the “Population Hoechst High Intensity Objects (%)” value [6] was 11% and the “Population Membrane Permeable-Phenotype (%)” value [6] was 2% and 1%. For the same compound, the “Population Mitochondria Different-Phenotype (%)” value [6] was 4% and 7%, the “Population Mitotic Cells (%)” value [6] was 48% and 42% and the “Population Normal (%)” value [6] was 88%. For the same compound, the “Population Pyknosed Nuclei (%)” value [6] was 5% and 12%, the “Population Tubulin-Different-Phenotype (%)” value [6] was 28% and 30% and the “Total Cell Count” value [6] was 917 and 468.
